The source of these data is ChEMBL document CHEMBL1926642, “Relevance of the C-5 position to schweinfurthin induced cytotoxicity” (2011).

Type in all cases: functional
For assay [1], the system named is A549. The experiment in a line: Ratio of GI50 for human A549 cells to GI50 for human SF295 cells after 48 hrs by sulforhodamine B assay.
Assay [2] deals with EKVX. The experiment in a line: Cytotoxicity against human EKVX cells assessed as cell growth at 10 uM after 48 hrs by sulforhodamine B assay relative to control. The settings on record: read-out: Activity. Put shortly:
(§1)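 Compounds went through the NCI 60 cell-line screen, whose current protocol tests first at a single dose.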

Assay [3] concerns CCRF-CEM. In words: Cytotoxicity against human CCRF-CEM cells assessed as cell growth at 10 uM after 48 hrs by sulforhodamine B assay relative to control. As to conditions: read-out: Activity. Put shortly: as §1
Assay [4] concerns SK-OV-3. The experiment in a line: Cytotoxicity against human SKOV3 cells assessed as cell growth at 10 uM after 48 hrs by sulforhodamine B assay relative to control. As to conditions: SK-OV-3, 48 h, read-out: Activity. In outline: as §1
Assay [5] has as its system COLO 205. In words: Cytotoxicity against human COLO205 cells assessed as cell growth at 10 uM after 48 hrs by sulforhodamine B assay relative to control. As to conditions: COLO 205, 48 h, read-out: Activity. In outline:
as §1

In assay [6] the test system is MDA-MB-435. In words: Cytotoxicity against human MDA-MB-435 cells assessed as cell growth at 10 uM after 48 hrs by sulforhodamine B assay relative to control. The settings on record: MDA-MB-435, 48 h, read-out: Activity. In outline: as §1
The subject of assay [7] is DU-145. In words: Cytotoxicity against human DU145 cells assessed as cell growth at 10 uM after 48 hrs by sulforhodamine B assay relative to control. The settings on record: DU-145, 48 h, read-out: Activity. In outline: as §1
Assay [8] has as its system HCC 2998. The experiment in a line: Cytotoxicity against human HCC2998 cells assessed as cell growth at 10 uM after 48 hrs by sulforhodamine B assay relative to control. As to conditions: HCC 2998, 48 h, read-out: Activity. In outline:
as §1

In assay [9] the test system is ACHN. The experiment in a line: Cytotoxicity against human ACHN cells assessed as cell growth at 10 uM after 48 hrs by sulforhodamine B assay relative to control. The settings on record: read-out: Activity. In outline:
as §1

In assay [10] the test system is PC-3. The experiment in a line: Cytotoxicity against human PC3 cells assessed as cell growth at 10 uM after 48 hrs by sulforhodamine B assay relative to control. The settings on record: PC-3, 48 h, read-out: Activity. In outline: as §1
The test system of assay [11] is MDA-MB-468. In words: Cytotoxicity against human MDA-MB-468 cells assessed as cell growth at 10 uM after 48 hrs by sulforhodamine B assay relative to control. The settings on record: MDA-MB-468, 48 h, read-out: Activity. Put shortly: as §1
For assay [12], the system named is SK-MEL-5. In words: Cytotoxicity against human SK-MEL-5 cells assessed as cell growth at 10 uM after 48 hrs by sulforhodamine B assay relative to control. The settings on record: SK-MEL-5, 48 h, read-out: Activity. In outline: as §1
For assay [13], the system named is SK-MEL-2. In words: Cytotoxicity against human SK-MEL-2 cells assessed as cell growth at 10 uM after 48 hrs by sulforhodamine B assay relative to control. The settings on record: SK-MEL-2, 48 h, read-out: Activity. Put shortly: as §1
Assay [14] concerns HCT-15. In words: Cytotoxicity against human HCT15 cells assessed as cell growth at 10 uM after 48 hrs by sulforhodamine B assay relative to control. The settings on record: HCT-15, 48 h, read-out: Activity. Put shortly:
as §1

Assay [15] has as its system UO-31. In words: Cytotoxicity against human UO31 cells assessed as cell growth at 10 uM after 48 hrs by sulforhodamine B assay relative to control. As to conditions: UO-31, 48 h, read-out: Activity.
For assay [16], the system named is RXF 393. In words: Cytotoxicity against human RXF393 cells assessed as cell growth at 10 uM after 48 hrs by sulforhodamine B assay relative to control. The settings on record: RXF 393, 48 h, read-out: Activity. Put shortly: as §1
In assay [17] the test system is NCI-H23. The experiment in a line: Cytotoxicity against human NCI-H23 cells assessed as cell growth at 10 uM after 48 hrs by sulforhodamine B assay relative to control. As to conditions: NCI-H23, 48 h, read-out: Activity. In outline: as §1
The subject of assay [18] is BT-549. The experiment in a line: Cytotoxicity against human BT549 cells assessed as cell growth at 10 uM after 48 hrs by sulforhodamine B assay relative to control. As to conditions: BT-549, 48 h, read-out: Activity. In outline: as §1
For assay [19], the system named is T47D. In words: Cytotoxicity against human T47D cells assessed as cell growth at 10 uM after 48 hrs by sulforhodamine B assay relative to control. As to conditions: read-out: Activity.
For assay [20], the system named is SNB-75. The experiment in a line: Cytotoxicity against human SNB75 cells assessed as cell growth at 10 uM after 48 hrs by sulforhodamine B assay relative to control. The settings on record: SNB-75, 48 h, read-out: Activity.
Assay [21] deals with CAKI-1. The experiment in a line: Cytotoxicity against human Caki1 cells assessed as cell growth at 10 uM after 48 hrs by sulforhodamine B assay relative to control. The settings on record: CAKI-1, 48 h, read-out: Activity. Put shortly:
as §1

Assay [22] deals with SF-539. In words: Cytotoxicity against human SF539 cells assessed as cell growth at 10 uM after 48 hrs by sulforhodamine B assay relative to control. As to conditions: SF-539, 48 h, read-out: Activity. Put shortly: as §1
In assay [23] the test system is SN12C. In words: Cytotoxicity against human SN12C cells assessed as cell growth at 10 uM after 48 hrs by sulforhodamine B assay relative to control. The settings on record: read-out: Activity. In outline:
as §1

Assay [24] concerns OVCAR-4. In words: Cytotoxicity against human OVCAR4 cells assessed as cell growth at 10 uM after 48 hrs by sulforhodamine B assay relative to control. As to conditions: OVCAR-4, 48 h, read-out: Activity. Put shortly:
as §1

The subject of assay [25] is 786-0. In words: Cytotoxicity against human 786-0 cells assessed as cell growth at 10 uM after 48 hrs by sulforhodamine B assay relative to control. The settings on record: 786-0, 48 h, read-out: Activity. Put shortly: as §1
The subject of assay [26] is MCF7. In words: Cytotoxicity against human MCF7 cells assessed as cell growth at 10 uM after 48 hrs by sulforhodamine B assay relative to control. As to conditions: MCF7, 48 h, read-out: Activity. Put shortly:
as §1

The test system of assay [27] is OVCAR-8. The experiment in a line: Cytotoxicity against human OVCAR8 cells assessed as cell growth at 10 uM after 48 hrs by sulforhodamine B assay relative to control. As to conditions: OVCAR-8, 48 h, read-out: Activity. In outline:
as §1

Assay [28] has as its system M14. The experiment in a line: Cytotoxicity against human M14 cells assessed as cell growth at 10 uM after 48 hrs by sulforhodamine B assay relative to control. The settings on record: M14, 48 h, read-out: Activity. In outline: as §1
For assay [29], the system named is SK-MEL-28. In words: Cytotoxicity against human SK-MEL-28 cells assessed as cell growth at 10 uM after 48 hrs by sulforhodamine B assay relative to control. As to conditions: SK-MEL-28, 48 h, read-out: Activity. In outline: as §1
Assay [30] relates to HOP-92. In words: Cytotoxicity against human HOP92 cells assessed as cell growth at 10 uM after 48 hrs by sulforhodamine B assay relative to control. As to conditions: HOP-92, 48 h, read-out: Activity. Put shortly:
as §1

In assay [31] the test system is HOP-62. The experiment in a line: Cytotoxicity against human HOP62 cells assessed as cell growth at 10 uM after 48 hrs by sulforhodamine B assay relative to control. As to conditions: HOP-62, 48 h, read-out: Activity. In outline:
as §1

Assay [32] relates to HL-60(TB). In words: Cytotoxicity against human HL-60(TB) cells assessed as cell growth at 10 uM after 48 hrs by sulforhodamine B assay relative to control. As to conditions: HL-60, 48 h, read-out: Activity. In outline: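 Tested in the NCI 60 cell-line screen, where the current protocol starts with testing at a single dose.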
Assay [33] deals with NCI-H226. In words: Cytotoxicity against human NCI-H226 cells assessed as cell growth at 10 uM after 48 hrs by sulforhodamine B assay relative to control. As to conditions: NCI-H226, 48 h, read-out: Activity. In outline: as §1
The subject of assay [34] is SF-268. In words: Cytotoxicity against human SF268 cells assessed as cell growth at 10 uM after 48 hrs by sulforhodamine B assay relative to control. As to conditions: SF-268, 48 h, read-out: Activity. In outline:
as §1

For `COc1cc(/C=C/c2cc3c(c(OC)c2)O[C@]2(C)CC[C@@H](O)C(C)(C)[C@H]2C3)cc(O)c1C/C=C(\C)CCC=C(C)C`, the RatioGI50 in assay [1] was determined as 13.
With `COc1cc(/C=C/c2cc(O)c3c(c2)C[C@@H]2C(C)(C)[C@H](O)CC[C@@]2(C)O3)cc(O)c1C/C=C(\C)CCC=C(C)C`, the RatioGI50 in [1] is over 30.
As for `COc1cc(/C=C/c2cc(Br)c3c(c2)C[C@@H]2C(C)(C)[C@H](O)CC[C@@]2(C)O3)cc(O)c1C/C=C(\C)CCC=C(C)C`, the growth at 10 µM in assay [2] was found to be 107%; in assay [3], 85.3%; in [4], 116%; in assay [5], 126%; in [6], 109%; in [7] it was 91.3%. Also, the growth at 10 µM in assay [8] was determined as 103%; in assay [9], 104%; in [10] it was 87.6%; in [11] it was 110%; in assay [12], 99.3%; in assay [13], 112%. The growth at 10 µM in [14] turned out to be 96.1%; in assay [15] it was 91%; in assay [16], 80.7%; in assay [17], 103%; in assay [18], 108%; in assay [19] it was 109%. Also, the growth at 10 µM turned out to be 91.2% in assay [20]; 107% in assay [21]; 91.2% in assay [22]; 101% in assay [23]; 110% in [24]; 96% in [25]. Besides, the growth at 10 µM in [26] came out at 102%; in [27], 108%; in assay [28], 107%; in assay [29] it was 106%; in assay [30], 127%; in assay [31] it was 113%. The growth at 10 µM in [32] came to 69.7%; in assay [33], 117%; in [34], 88.5%.
In the case of `COCc1cc(/C=C/c2cc(O)c(C/C=C(\C)CCC=C(C)C)c(OC)c2)cc2c1O[C@]1(C)CC[C@@H](O)C(C)(C)[C@H]1C2`, the growth at 10 µM in [2] was found to be 118%; in assay [3], 81.9%; in assay [4], 145%; in assay [5], 130%; in assay [6], 120%; in assay [7], 105%. Also, the growth at 10 µM in [8] is 99.3%; in [9] it was 103%; in assay [10], 79%; in assay [11], 116%; in [12], 108%; in assay [13], 109%. Also, the growth at 10 µM in assay [14] was found to be 84.2%; in assay [15], 98.4%; in [16] it was 88%; in [17], 100%; in [18] it was 193%; in assay [19], 106%. Moreover, the growth at 10 µM in assay [20] came out at 84.2%; in [21], 118%; in assay [22], 89.9%; in assay [23] it was 96.2%; in assay [24] it was 108%; in assay [25] it was 69.8%. Further, the growth at 10 µM in assay [26] amounted to 103%; in assay [27], 103%; in assay [28] it was 117%; in assay [29] it was 118%; in [30], 108%; in assay [31], 127%. In addition, the growth at 10 µM in [32] came to 78.2%; in assay [33] it was 120%; in assay [34] it was 97.1%.
